Assay results: ChEMBL document CHEMBL1833899, “Targeting hypoxic tumor cell viability with carbohydrate-based carbonic anhydrase IX and XII inhibitors” (J Med Chem, 2011)
Activity calls are given as the source filed them. The calls are words filed in the database; no cut-off is given here.

Key:
[1] = biological target: T1, Carbonic anhydrase 9 (Homo sapiens, UniProt Q16790)
[2] = Cytotoxicity against CA9-deficient chinese hamster PS120 cells assessed as cell viability at 60 uM and pH 7.5 after 24 hrs by giemsa staining; type: cell-based, Cricetulus griseus; settings: ps120, pH 7.5, 24 h
In short: (§1)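 PS120-pev fibroblasts (CCL39-derived, no CA IX) attached, then held 24 h in HCO3−-free DMEM with 30 mM HEPES at pHo 7.5, 10% dialyzed serum, 0.1 mM hypoxanthine and 0.1 mM uridine triphosphate, in CO2/HCO3−-free atmosphere, with compound or DMSO. Then returned to regular medium under 5% CO2 for 7 days; Giemsa staining; scored viable or not viable.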

[3] = Cytotoxicity against CA9-deficient chinese hamster PS120 cells assessed as cell viability at 30 uM and pH 7.5 after 24 hrs by giemsa staining; type: cell-based, Cricetulus griseus; settings: ps120, pH 7.5, 24 h
In short: as §1

[4] = Cytotoxicity against CA9-deficient chinese hamster PS120 cells assessed as cell viability at 100 uM and pH 7.5 after 24 hrs by giemsa staining; type: cell-based, Cricetulus griseus; settings: ps120, pH 7.5, 24 h
In short: as §1

[5] = Cytotoxicity against CA9-deficient chinese hamster PS120 cells assessed as cell viability at 300 uM and pH 7.5 after 24 hrs by giemsa staining; type: cell-based, Cricetulus griseus; settings: ps120, pH 7.5, 24 h
In short: as §1

[6] = test system: LS174T; test: Reduction in CA9 mRNA level in human LS 174T cells expressing shca9 and tetracyclin repressor under hypoxia condition at 60 uM after 48 hrs by Western blot analysis; type: functional, cell-based
[7] = test system: LS174T; test: Reduction in CA9 protein level in human LS 174T cells expressing shca9 and tetracyclin repressor under normoxia condition at 60 uM after 48 hrs by Western blot analysis; type: functional, cell-based
In short: (§2)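 Stable LS-shca9/ctl cells kept without Tet for 4 days, then placed in normoxia (21% O2) or hypoxia (1% O2) for 48 h with or without 60 µM compound. Whole-cell SDS lysates (40 µg protein) run on 7.5% SDS-PAGE and immunoblotted with M75 anti-CA IX; Hsp90 as loading control; HRP secondary with ECL detection.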

[8] = Antiproliferative activity against ca9/ca12 double silenced human LS 174T cells under hypoxia assessed as decrease in cell proliferation at 60 uM after 3 days by cell counting technique relative to control; type: functional, LS174T; parameters: scale not given: the % may be the effect or the level left
In short: (§3)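 LS174Tr colon carcinoma cells carrying Tet-inducible ca9 shRNA plus nontarget (ctl) or constitutive ca12 shRNA. Tet (1 µg/ml) added 4 days before assay for ca12-silenced cells. 6 x 10^4 cells seeded; 24 h later moved to hypoxia (1% O2) with or without inhibitor (DMSO control). Cells detached and Coulter-counted every 24 h for 3 days; proliferation index = daily count / count at 24 h post-seeding.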

[9] = biological target: T1, Carbonic anhydrase 9; settings: PS120, at 60 µM
[10] = Antiproliferative activity against human LS 174T cells expressing shca9 under hypoxia condition at 60 uM after 3 days by cell counting technique relative to control; type: functional, LS174T
In short: as §3

[11] = test system: LS174T; test: Reduction in CA9 mRNA level in human LS 174T cells expressing shca9 and tetracyclin repressor under normoxia condition at 60 uM after 48 hrs by Western blot analysis; type: functional, cell-based
[12] = test system: LS174T; test: Reduction in CA9 level in human LS 174T cells expressing shca9 and tetracyclin repressor under hypoxia condition at 60 uM after 48 hrs by Western blot analysis; type: functional, cell-based
In short: as §2

| Compound | Ki [1] | Activity [2] | Activity [3] | Activity [4] | Activity [5] | also measured |
| --- | --- | --- | --- | --- | --- | --- |
| CC(=O)OC[C@H]1O[C@@H](S(=O)(=O)Cc2nnn(-c3ccc(S(N)(=O)=O)cc3)c2I)[C@H](OC(C)=O)[C@@H](OC(C)=O)[C@H]1OC(C)=O | 97 nM |  |  |  |  |  |
| CC(=O)Nc1nnc(S(N)(=O)=O)s1 [ACETAZOLAMIDE] |  | Non-toxic | Non-toxic | Non-toxic | Toxic |  |
| CC(=O)OC[C@H]1O[C@@H](SCc2nnn(-c3ccc(S(N)(=O)=O)cc3)c2C#CCO)[C@H](OC(C)=O)[C@@H](OC(C)=O)[C@H]1OC(C)=O | 91 nM |  |  |  |  |  |
| NS(=O)(=O)c1ccc(-n2cc(CS(=O)(=O)[C@@H]3O[C@H](CO)[C@@H](O)[C@H](O)[C@H]3O)nn2)cc1 |  | Non-toxic | Non-toxic | Non-toxic | Non-toxic |  |
| NS(=O)(=O)c1ccc(-n2cc(CS[C@@H]3O[C@H](CO)[C@@H](O)[C@H](O)[C@H]3O)nn2)cc1 |  | Non-toxic | Non-toxic | Non-toxic | Non-toxic |  |
| CC(=O)OC[C@H]1O[C@@H](S(=O)(=O)Cc2nnn(-c3ccc(S(N)(=O)=O)cc3)c2I)[C@H](OC(C)=O)[C@@H](OC(C)=O)[C@@H]1OC(C)=O | 71 nM | Toxic | Non-toxic | Toxic | Toxic |  |
| CC(=O)OC[C@H]1O[C@@H](SCc2cn(-c3ccc(S(N)(=O)=O)cc3)nn2)[C@H](OC(C)=O)[C@@H](OC(C)=O)[C@@H]1OC(C)=O |  | Non-toxic | Non-toxic | Non-toxic |  |  |
| CC(=O)OC[C@H]1O[C@@H](S(=O)(=O)Cc2cn(-c3ccc(S(N)(=O)=O)cc3)nn2)[C@H](OC(C)=O)[C@@H](OC(C)=O)[C@@H]1OC(C)=O |  | Non-toxic | Non-toxic | Non-toxic | Non-toxic |  |
| CC(=O)OC[C@H]1O[C@@H](S(=O)(=O)Cc2cn(-c3ccc(S(N)(=O)=O)cc3)nn2)[C@H](OC(C)=O)[C@@H](OC(C)=O)[C@@H]1O[C@H]1O[C@H](COC(C)=O)[C@@H](OC(C)=O)[C@H](OC(C)=O)[C@H]1OC(C)=O | 61.9 nM |  |  |  |  |  |

Second part, led by results:

| Ki [1] | Compound | Activity [2] | Activity [3] | Activity [4] | Activity [5] | also measured |
| --- | --- | --- | --- | --- | --- | --- |
| 99.6 nM | CC(=O)OC[C@H]1O[C@@H](S(=O)(=O)Cc2nnn(-c3ccc(S(N)(=O)=O)cc3)c2I)[C@H](OC(C)=O)[C@@H](OC(C)=O)[C@@H]1O[C@H]1O[C@H](COC(C)=O)[C@@H](OC(C)=O)[C@H](OC(C)=O)[C@H]1OC(C)=O |  |  |  |  |  |
| 89 nM | NS(=O)(=O)c1ccc(-n2nnc(CS(=O)(=O)[C@@H]3O[C@H](CO)[C@H](O)[C@H](O)[C@H]3O)c2I)cc1 |  |  |  |  |  |
| 7.3 nM | NS(=O)(=O)c1ccc(-n2nnc(CS[C@@H]3O[C@H](CO)[C@H](O)[C@H](O)[C@H]3O)c2I)cc1 |  |  |  |  |  |
| 68 nM | NS(=O)(=O)c1ccc(-n2nnc(CS(=O)(=O)[C@@H]3O[C@H](CO)[C@@H](O[C@H]4O[C@H](CO)[C@@H](O)[C@H](O)[C@H]4O)[C@H](O)[C@H]3O)c2I)cc1 |  |  |  |  |  |
| 6.2 nM | CC(=O)OC[C@H]1O[C@@H](SCc2nnn(-c3ccc(S(N)(=O)=O)cc3)c2I)[C@H](OC(C)=O)[C@@H](OC(C)=O)[C@@H]1OC(C)=O | Non-toxic | Non-toxic | Toxic | Toxic | Activity [6]: Active; Activity [7]: Active; Activity [8]: 16%; inhibition [9]: Active; Activity [10]: 60%; Activity [11]: Active; Activity [12]: Active |
| 61 nM | NS(=O)(=O)c1ccc(-n2nnc(CS(=O)(=O)[C@@H]3O[C@H](CO)[C@@H](O)[C@H](O)[C@H]3O)c2I)cc1 | Non-toxic | Non-toxic | Non-toxic | Toxic |  |
| 6.5 nM | NS(=O)(=O)c1ccc(-n2nnc(CS[C@@H]3O[C@H](CO)[C@@H](O)[C@H](O)[C@H]3O)c2I)cc1 | Non-toxic | Non-toxic | Non-toxic | Non-toxic |  |
| 95 nM | CC(=O)OC[C@H]1O[C@@H](SCc2nnn(-c3ccc(S(N)(=O)=O)cc3)c2I)[C@H](OC(C)=O)[C@@H](OC(C)=O)[C@H]1OC(C)=O |  |  |  |  |  |
| 71.2 nM | NS(=O)(=O)c1ccc(-n2cc(CS(=O)(=O)[C@@H]3O[C@H](CO)[C@@H](O[C@H]4O[C@H](CO)[C@@H](O)[C@H](O)[C@H]4O)[C@H](O)[C@H]3O)nn2)cc1 |  |  |  |  |  |
